Values joined by “and” are separate entries in the source; they are usually repeats but may differ in a detail not shown here. Equal values may be shown once. “Also recorded” adds a separate entry of the source. Where no end group is shown, it is not given here.
Key:
[1] = test system: EGFR; conditions: ref [16],[17]; cited from earlier work
[2] = biological target: EGFR kinase domain (residues 672-998) (Homo sapiens, UniProt P00533); assay: Enzyme-coupled kinase assay, wild type EGFR kinase domain; assay type: biochemical
[3] = test system: I682Q EGFR kinase domain; assay: Enzyme-coupled kinase assay, I682Q mutant alone; assay type: biochemical; conditions: 2 μM kinase domain; titration of Peptide C; 500 μM ATP; pH 7.5; room temperature
Outline: (§1)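 Spectrophotometric enzyme-coupled kinase assay using N-terminally His6-tagged EGFR kinase domain (residues 672-998); mutants were made by site-directed mutagenesis and sequence-confirmed. Total kinase domain was 2 μM, with 1 μM of each mutant when paired. The test peptide substrate was titrated with 500 μM ATP in 10 mM MgCl2, 20 mM Tris pH 7.5 at room temperature. Specific rates came from at least triplicates; for pairs, Hill coefficients came from variable-slope log(agonist)-response fits.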

[4] = test system: V924R EGFR kinase domain; assay: Enzyme-coupled kinase assay, V924R mutant alone; assay type: biochemical; conditions: 2 μM kinase domain; titration of Peptide C; 500 μM ATP; pH 7.5; room temperature
Outline: as §1

[5] = biological target: I682Q and V924R EGFR kinase domains (Homo sapiens, UniProt P00533, V948R); assay: Enzyme-coupled kinase assay, pair I682Q and V924R; assay type: biochemical; conditions: 1 μM each
Outline: as §1

[6] = biological target: I682Q/D813N and V924R EGFR kinase domains (Homo sapiens, UniProt P00533, V948R); assay: Enzyme-coupled kinase assay, pair I682Q/D813N and V924R; assay type: biochemical; conditions: I682Q/D813N with V924R, 1 μM each; minimum of three replicates
Outline: as §1

[7] = biological target: T1, EGFR kinase domain (Homo sapiens, UniProt P00533); assay: Immunoblot analysis of EGFR kinase domain autophosphorylation; assay type: biochemical; conditions: 0-60 μM Peptide C; 800 nM EGFR kinase domain; 500 μM ATP; pH 7.5; 1 minute; room temperature; minimum of three replicates
[8] = Dynamic light scattering of Peptide C; assay type: physicochemical; conditions: DLS, 25° C
Outline: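 Test peptide at 1 mM, prepared in water, in 20 mM NaCl, or in assay buffer (15 mM Tris pH 7.5, 0.02% v/v polysorbate 20, 20 mM NaCl). DLS was run at 25° C with a 60 mW laser at 15% power and a 90° detection angle. Buffer components were filtered beforehand; the peptide itself was not filtered.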

[9] = Transmission electron microscopy of Peptide C alone; assay type: physicochemical; conditions: 20, 40 and 80 μM, TEM
Outline: (§2)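 Test peptide at varied concentrations, without or with 2 μM wild-type or I682Q His-tagged EGFR kinase domain (residues 672-998), in 10 mM Tris pH 7.5, 20 mM NaCl, 0.02% v/v polysorbate 20. Samples were incubated about 10 min at room temperature, then adsorbed onto Formvar carbon-coated copper grids. Grids were negatively stained with three applications of 1% w/v uranyl acetate and imaged by transmission electron microscopy.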

[10] = test system: wild type EGFR kinase domain; assay: Transmission electron microscopy with wild type EGFR kinase domain; conditions: TEM
Outline: as §2

[11] = test system: I682Q EGFR kinase domain; assay: Transmission electron microscopy with I682Q EGFR kinase domain; conditions: different concentrations of Peptide C; 2 μM I682Q EGFR kinase domain; TEM
Outline: as §2

[12] = test system: EGFR; conditions: reported value, cited from earlier work
[13] = biological target: T1, EGFR kinase domain; assay: Radiometric kinase assay of Tail Peptide A phosphorylation; assay type: biochemical
Outline: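 Buffer was 15 mM Tris pH 7.5, 0.02% v/v polysorbate 20, 10 mM MgCl2. A non-phosphorylatable test peptide (substrate Tyr→Ala) was added at varied concentrations. After 10 min at room temperature, reactions were quenched with 0.5% v/v phosphoric acid, spotted on phosphocellulose filters, washed, and scintillation-counted (four replicate filters).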

[14] = Peptide C (2 μM EGFR) vs Tyrsub (8 μM EGFR)

## poly-arginine
[1]
  aggregation and activation of EGFR: can aggregate and activate EGFR in an apparently cooperative manner

## poly-lysine
[1]
  aggregation and activation of EGFR: can aggregate and activate EGFR in an apparently cooperative manner

## CCCCCCCCCCCCC/C=C/[C@@H](O)[C@@H](N)CO [sphingosine]
[1]
  aggregation and activation of EGFR: can aggregate and activate EGFR in an apparently cooperative manner

## protamine
[1]
  aggregation and activation of EGFR: can aggregate and activate EGFR in an apparently cooperative manner

## RAHEEIYHFFFAKKK [Peptide C]
[2]; Peptide C (2 μM EGFR) vs Tail Peptide A (8 μM EGFR)
  kcat, fold higher than for Tail Peptide A: roughly eight
[2]; [14]
  catalytic efficiency (kcat/KM), fold higher than for Tyrsub: ~760 fold
  kcat, fold higher than for Tyrsub: roughly eight
[2]; wild type kinase domain, 2 μM, 500 μM ATP, pH 7.5, room temperature, Hill equation fit, minimum of three replicates
  Hill coefficient (nH): ~ 2.8 and ~3
[3]
  activating properties with I682Q alone: entirely abrogated
[4]
  activating properties with V924R alone: entirely abrogated
[5]; I682Q and V924R combined, 500 μM ATP, pH 7.5, room temperature
  catalysis relative to wild type kinase domain: about 60%
[5]; I682Q with V924R, minimum of three replicates
  Hill coefficient (nH): ~ 3.0
[6]
  Hill coefficient (nH): ~ 2.5
[7]
  Tyr-845 phosphorylation: increases in a dose-dependent manner
  Tyr-974 phosphorylation: same dose-dependent increase in phosphorylation
  Tyr-992 phosphorylation: same dose-dependent increase in phosphorylation
[8]; 1 mM in 20 mM sodium chloride
  aggregation: aggregation to an intermediate degree between the aqueous solution and the buffered samples
[8]; 1 mM in water
  aggregation: limited aggregation
[8]; 1 mM in water, polydisperse distribution
  hydrodynamic radius: 1-10 nm
[9]; 10 mM Tris, pH 7.5, 20 mM NaCl, 0.02% polysorbate 20
  fibril length: several hundreds
[9]
  dependence of fibril morphology on concentration: appears to be independent of Peptide C concentration
  globular aggregates: Globular aggregates closely associated with the fibrils are also observed
[10]; 20 μM Peptide C, 2 μM EGFR kinase domain
  small, dispersed EGFR aggregates: also observed
[10]; 80 μM Peptide C, 2 μM EGFR kinase domain
  small, dispersed EGFR aggregates: not observed
[10]; 20 and 80 μM Peptide C, 2 μM EGFR kinase domain, about 10 minutes
  fibrils and globular aggregates with EGFR kinase domain: forms fibrils in the presence of EGFR; also recorded: Fibrils similar to those formed by Peptide C alone as well as globular aggregates localized near the fibrils are observed
[10]; Peptide C with 2 μM EGFR kinase domain
  fibril edges with EGFR kinase domain: the fibril edges are less defined; also recorded: appear less crisp
[11]
  appearance with I682Q EGFR kinase domain compared with wild type: appear indistinguishable from wild type
[12]; ref [5],[9]
  Km: 128 µM
[12]; ref [9]
  catalytic efficiency, kcat/KM, fold higher than for Tail Peptide A: ~ 26 fold

## RAHEEIAHFFFAKKK [Peptide C variant]
[13]
  EC50: 45 µM

Source: publication PMC4048812 (The Biochemical journal, 2013)
